Active and inactive are the calls of the source. The calls are words filed in the database; no cut-off is given here.
Tests used:
[1] = test system: MCF7; test: Growth inhibition of human MCF7 cells after 72 hrs by celltiter-blue viability assay; assay type: functional
Procedure, shortened: (§1)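 Cells (HUVEC from Lonza, others from ATCC) seeded at 2500–10 000 cells/well 24 h before dosing. 3-fold serial dilutions in DMSO, 0.1% DMSO final. Cell-Titer Blue read at 0 h and 72 h.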

[2] = Growth inhibition of human MCF10A cells after 72 hrs by celltiter-blue viability assay; assay type: cell-based, MCF-10A; procedure, shortened: as §1
[3] = test system: HCT-15; test: Induction of DNA damage in human HCT15 cells assessed as H2AX phosphorylation after 4 hrs by Western blot analysis; assay type: functional, cell-based
Procedure, shortened: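 HCT-15 cells at 10 000/well, dosed 4 h at 37 °C, 0.1% DMSO final. In-cell Western with anti-phospho-H2AX (Ser139) and DRAQ5. 800/700 nm ratio normalized to 0.1% DMSO (0%) and 10 μM etoposide (100%). Curve fit by nonlinear regression.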

[4] = test system: MCF-10A; test: Growth inhibition of human MCF10A cells after 72 hrs by celltiter-blue viability assay relative to control; assay type: cell-based
Procedure, shortened: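 MCF10A seeded at 2500–10 000 cells/well 24 h before dosing. 3-fold serial dilutions, 0.1% DMSO final. Cell-Titer Blue read at 0 and 72 h. Growth normalized to DMSO controls at 0 h (0%) and 72 h (100%). Dose-response fitted by nonlinear regression.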

[5] = test system: HCT-15; test: Cytotoxicity against MDR1 expressing human HCT15 cells; assay type: functional, cell-based; procedure, shortened: as §1
[6] = Growth inhibition of human U87 cells after 72 hrs by celltiter-blue viability assay; assay type: functional, U-87MG ATCC; conditions: U-87 MG; procedure, shortened: as §1
[7] = test system: SR; test: Growth inhibition of human SR cells after 72 hrs by celltiter-blue viability assay; assay type: functional; procedure, shortened: as §1
[8] = test system: HeLa; test: Growth inhibition of human HeLa cells after 72 hrs by celltiter-blue viability assay; assay type: functional; procedure, shortened: as §1
[9] = test system: A549; test: Growth inhibition of human A549 cells after 72 hrs by celltiter-blue viability assay; assay type: functional; conditions: A549, 72 h; procedure, shortened: as §1
[10] = Growth inhibition of HUVEC after 72 hrs by celltiter-blue viability assay; assay type: cell-based; conditions: human; procedure, shortened: as §1
[11] = target: ATP-dependent translocase ABCB1 (Homo sapiens, UniProt P08183); test: Inhibition of MDR1 in human HCT15 cells assessed as calcein-AM efflux at 10 uM by fluorescence assay; assay type: cell-based; conditions: hct-15, 10 µM
Chain of ATP-dependent translocase ABCB1 (P08183 whole entry): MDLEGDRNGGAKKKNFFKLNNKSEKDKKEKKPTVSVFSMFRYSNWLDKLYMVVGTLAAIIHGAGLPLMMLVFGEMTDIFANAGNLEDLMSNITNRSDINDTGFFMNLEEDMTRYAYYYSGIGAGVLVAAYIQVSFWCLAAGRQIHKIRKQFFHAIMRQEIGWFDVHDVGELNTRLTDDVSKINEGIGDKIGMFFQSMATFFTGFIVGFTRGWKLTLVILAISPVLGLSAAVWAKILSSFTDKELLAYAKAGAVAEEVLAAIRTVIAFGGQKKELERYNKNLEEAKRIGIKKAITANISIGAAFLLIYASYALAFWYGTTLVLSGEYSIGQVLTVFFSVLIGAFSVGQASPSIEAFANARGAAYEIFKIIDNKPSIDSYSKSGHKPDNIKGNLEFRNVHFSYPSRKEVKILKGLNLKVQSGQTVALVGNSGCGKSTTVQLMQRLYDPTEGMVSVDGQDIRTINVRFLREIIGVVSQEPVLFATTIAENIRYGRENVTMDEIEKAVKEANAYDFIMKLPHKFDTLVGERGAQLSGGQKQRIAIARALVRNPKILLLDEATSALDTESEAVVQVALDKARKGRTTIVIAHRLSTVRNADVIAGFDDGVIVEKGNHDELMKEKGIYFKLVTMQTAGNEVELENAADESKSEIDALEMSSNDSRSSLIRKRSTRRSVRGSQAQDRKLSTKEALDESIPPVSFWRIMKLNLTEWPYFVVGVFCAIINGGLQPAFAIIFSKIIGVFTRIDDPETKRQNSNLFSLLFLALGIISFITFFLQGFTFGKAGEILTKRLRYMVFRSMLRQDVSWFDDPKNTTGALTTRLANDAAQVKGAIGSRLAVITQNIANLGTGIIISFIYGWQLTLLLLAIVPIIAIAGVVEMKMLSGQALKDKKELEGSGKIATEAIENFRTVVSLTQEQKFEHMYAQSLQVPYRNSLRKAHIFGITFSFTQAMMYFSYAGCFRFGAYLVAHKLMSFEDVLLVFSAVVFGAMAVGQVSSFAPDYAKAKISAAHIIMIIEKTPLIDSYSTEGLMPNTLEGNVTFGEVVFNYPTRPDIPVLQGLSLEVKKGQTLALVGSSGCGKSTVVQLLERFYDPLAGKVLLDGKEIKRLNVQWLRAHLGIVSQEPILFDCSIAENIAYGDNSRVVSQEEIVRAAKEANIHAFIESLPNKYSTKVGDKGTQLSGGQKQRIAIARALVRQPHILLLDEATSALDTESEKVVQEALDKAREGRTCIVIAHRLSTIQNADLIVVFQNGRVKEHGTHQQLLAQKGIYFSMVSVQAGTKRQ

[12] = test system: MDA-MB-231; test: Growth inhibition of human MDA-MB-231 cells after 72 hrs by celltiter-blue viability assay; assay type: functional; conditions: MDA-MB-231, 72 h; procedure, shortened: as §1
[13] = test system: PC-3; test: Growth inhibition of human PC3 cells after 72 hrs by celltiter-blue viability assay; assay type: functional; conditions: PC-3, 72 h; procedure, shortened: as §1
[14] = test system: SW-620; test: Growth inhibition of human SW620 cells after 72 hrs by celltiter-blue viability assay; assay type: functional; conditions: SW-620, 72 h; procedure, shortened: as §1
[15] = test system: HCT-15; test: Growth inhibition of human HCT15 cells after 72 hrs by celltiter-blue viability assay; assay type: functional; conditions: HCT-15, 72 h; procedure, shortened: as §1
[16] = Growth inhibition of human MES-SA cells after 72 hrs by celltiter-blue viability assay; assay type: functional; procedure, shortened: as §1
[17] = Growth inhibition of human MES-SA/MX2 cells after 72 hrs by celltiter-blue viability assay; assay type: functional; conditions: MX2, 72 h; procedure, shortened: as §1
[18] = test system: HCT-15; test: Induction of DNA damage in human HCT15 cells assessed as H2AX phosphorylation after 1 hr by Western blot analysis; assay type: functional, cell-based
Procedure, shortened: (§2)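 In-cell Western for pSer139 H2AX after 1 h dosing. Cells at 10 000/well plated 24 h ahead, 0.1% DMSO final. Fixed in 4% paraformaldehyde, permeabilized, stained with anti-phospho-H2AX plus IR800CW secondary and DRAQ5. 800/700 nm ratio, duplicate or triplicate wells, normalized to 0.1% DMSO (0%) and 10 μM etoposide (100%).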

[19] = test system: SW-620; test: Induction of DNA damage in human SW620 cells assessed as H2AX phosphorylation after 1 hr by Western blot analysis; assay type: functional, cell-based; procedure, shortened: as §2
[20] = test system: HeLa; test: Induction of DNA damage in human HeLa cells assessed as H2AX phosphorylation after 1 hr by Western blot analysis; assay type: functional, cell-based; procedure, shortened: as §2
[21] = test system: HCT-15; test: Growth inhibition of human HCT15 cells at 0.5 to 2 uM after 72 hrs by celltiter-blue viability assay in presence of CYP inhibitor ketoconazole; assay type: functional, cell-based
Procedure, shortened: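 HCT-15 cells exposed to 0.5, 1 or 2 μM test agent across a ketoconazole dose range, 0.1% DMSO final. Cell-Titer Blue read at 0 and 72 h. Growth normalized to DMSO controls at 0 h and 72 h.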

[22] = test system: HCT-15; test: Induction of DNA damage in human HCT15 cells assessed as H2AX phosphorylation after 4 hrs by Western blot analysis presence of CYP inhibitor ketoconazole; assay type: functional, cell-based
Procedure, shortened: (§3)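 Cells pretreated 1 h with 10 μM ketoconazole, then dosed 4 h. pSer139 H2AX measured by in-cell Western as 800/700 nm ratio (DRAQ5 normalization), scaled to 0.1% DMSO (0%) and 10 μM etoposide (100%). In SW620 cells, test agent at 10 μM with 20 μM camptothecin as comparator.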

[23] = test system: Liver; test: Induction of DNA damage in human liver microsomes assessed as conversion of supercoiled plasmid DNA to nicked DNA by at 100 nM by agarose gel electrophoresis in presence of NADPH generating system; assay type: functional; conditions: Microsome
Procedure, shortened: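 Supercoiled pLenti6 plasmid (120 μg/mL) incubated 4 h at 37 °C with compound (100 nM–1 μM, 1% DMSO) plus or minus human liver microsomes (0.25 mg/mL) and NADPH regenerating system (1.5 mM NADP, 12.5 mM G6P, 0.25 U/mL G6PDH, 100 mM phosphate pH 7.5, 5 mM MgCl2). Phenol/chloroform stop, DNA purified, 0.8% agarose gel for nicked versus supercoiled forms.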

[24] = test system: SW-620; test: Induction of DNA damage in human SW620 cells assessed as H2AX phosphorylation at 10 uM in presence of CYP inhibitor ketoconazole; assay type: functional, cell-based; procedure, shortened: as §3
[25] = test system: HCT-15; test: Ratio of austocystin D GI50 to verapamil GI50 for MDR1 expressing human HCT15 cells; assay type: functional
[26] = test system: MCF7; test: Selectivity ratio of GI50 for human MCF7 cells over GI50 for human MES-SA cells; assay type: functional
[27] = test system: MCF7; test: Selectivity ratio of GI50 for human MCF7 cells over GI50 for human MCF10A cells
[28] = test system: MCF7; test: Growth inhibition of human MCF7 cells at up to 10 uM after 72 hrs by celltiter-blue viability assay; assay type: functional, cell-based
[29] = test system: MCF7; test: Induction of DNA damage in human MCF7 cells assessed as H2AX phosphorylation up to 10 uM after 4 hrs by Western blot analysis; assay type: functional, cell-based
Procedure, shortened: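 In-cell Western: MCF7 at 10 000 cells/well, dosed 24 h later with 3-fold serial dilutions (final DMSO 0.1%); 4 h at 37 °C, paraformaldehyde fixation, anti-phospho-H2AX Ser139 with IR800 secondary, DRAQ5 for normalization (800/700 nm ratio); duplicate or triplicate wells, scaled to 0.1% DMSO (0%) and 10 μM etoposide (100%); nonlinear curve fit.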

COc1cccc2c1C(=O)c1c(O)c3c(c(O)c1C2=O)C[C@@](O)(C(=O)CO)C[C@@H]3O[C@H]1C[C@H](N)[C@H](O)[C@H](C)O1 [DOXORUBICIN]
GI50 ([1]; MCF7, 72 h): > 5 µM | GI50 at 72 h [2]: > 5 µM | Activity [3]: Dose-dependent effect | fold change (FC) [4]: 50

COc1ccc(CCN(C)CCCC(C#N)(c2ccc(OC)c(OC)c2)C(C)C)cc1OC (stereo not drawn)
Activity [5]: Active

CC[C@@]1(O)C(=O)OCc2c1cc1n(c2=O)Cc2cc3ccccc3nc2-1
Activity [3]: Dose-dependent effect

COc1cc2c(c3oc(=O)c4c(c13)CCC4=O)[C@@H]1C=CO[C@@H]1O2 [AFLATOXIN]
GI50 [1]: > 5 µM | GI50 at 72 h [2]: > 5 µM

CC(C)(O)CCc1ccc(O)c2c(=O)c3c(O)c4c(cc3oc12)O[C@H]1OC=C[C@@]41O [AUSTOCYSTIN D]
GI50 ([1]; MCF7, 72 h): < 0.001 µM | GI50 [6]: 4.95 µM | GI50 [7]: 0.016 µM | GI50 [8]: > 5 µM | GI50 [9]: > 5 µM | GI50 at 72 h [2]: 3.51 µM | GI50 at 72 h [10]: 4.25 µM | inhibition (INH) [11]: Active | GI50 [12]: 0.549 µM | GI50 [13]: 0.003 µM | GI50 [14]: 0.027 µM | GI50 [15]: 0.042 µM | GI50 [16]: > 10 µM | GI50 [17]: 3.36 µM | Activity [5]: Active | Activity [18]: Active | Activity [19]: Active | Activity [20]: Active | growth inhibition (GI) [21]: inactive | Activity [22]: inactive | Activity [23]: Active | Activity [24]: inactive | RatioGI50 [25]: >1000 | RatioGI50 [26]: >10000 | RatioGI50 [27]: >1000

COc1cc([C@@H]2c3cc4c(cc3[C@@H](O[C@@H]3O[C@@H]5CO[C@@H](C)O[C@H]5[C@H](O)[C@H]3O)[C@H]3COC(=O)[C@H]23)OCO4)cc(OC)c1O [ETOPOSIDE]
GI50 ([1]; MCF7, 72 h): > 5 µM | GI50 at 72 h [2]: > 5 µM | fold change (FC) [4]: 50

CC(C)(O)CCc1ccc(O)c2c(=O)c3c(O)c4c(cc3oc12)O[C@H]1OCC[C@@]41O
growth inhibition (GI) [28]: inactive | Activity [29]: inactive

From ChEMBL document CHEMBL2163277, “The selectivity of austocystin D arises from cell-line-specific drug activation by cytochrome P450 enzymes” (J Nat Prod, 2011)
